Results from article PMC11406655 (Therapeutic Advances in Hematology, 2024).
Several values for one entry are separate records, joined by “and”; a condition that tells them apart may be missing. Equal entries are not always repeated.

Assays:
Assay type in all cases: in vivo, human
[1] = Plasma pharmacokinetics of GSK3326595
[2] = system: patients with relapsed and/or refractory MDS, CMML, or AML; assay: Clinical response per International Working Group criteria, PFS and OS
[3] = system: patients with relapsed and/or refractory MDS, CMML, or AML; assay: Safety: adverse events, dose-limiting toxicities and deaths
In short: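 Open-label, multicenter part 1 in adults with relapsed/refractory MDS, CMML or secondary AML. The 300 mg dose-expansion cohort took the test compound orally once daily with water only, at about the same time (±4 h), on every day of 28-day cycles. Deaths were split into ⩽30 days or >30 days after the last dose. The analysis covered all patients given at least one dose.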

[4] = system: symmetrical dimethylarginine (SDMA) in bone marrow biopsies; assay: SDMA in bone marrow biopsies by immunohistochemistry; settings: for Mean percentage decrease in SDMA in bone marrow biopsies: after 29 days of treatment
In short: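 Adults with relapsed/refractory MDS, CMML or secondary AML took the test compound orally once daily (400 or 300 mg) with water only, every day of 28-day cycles. Bone marrow biopsies were taken predose and 29 days after treatment began, formalin-fixed and paraffin-embedded. SDMA loss was assessed by immunohistochemistry.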

## CC(=O)N1CCC(Nc2cc(C(=O)NC[C@H](O)CN3CCc4ccccc4C3)ncn2)CC1 [GSK3326595]
[1]; 300 and 400 mg
  Dose proportionality of exposure: dose-proportional
[1]; human, plasma, po, 400 mg
  half-life: 4 to 6 h
[1]; human, plasma, po, 400 mg, Tmax, 300 and 400 mg once daily
  Tmax: ~2 h
[2]; 300 mg once daily oral, n = 17
  Best overall response: CR: 0 n (%)
  Best overall response: Disease progression: 9 (53) n (%)
  Best overall response: HI: 0 n (%)
  Best overall response: Not evaluable: 3 (18) n (%)
  Best overall response: PR: 0 n (%)
  Best overall response: SD: 4 (24) n (%)
  Best overall response: SD lasting <8 weeks: 2 (12) n (%)
  Best overall response: SD lasting ⩾8 weeks: 2 (12) n (%)
  Best overall response: mCR: 1 (6) n (%)
  Clinical benefit rate (CR + mCR + PR + SD ⩾8 weeks + HI): 3 (18) n (%)
  Overall response rate (CR + mCR + PR): 1 (6) n (%)
[2]; 400 mg once daily oral, n = 13
  Best overall response: CR: 0 n (%)
  Best overall response: Disease progression: 4 (31) n (%)
  Best overall response: HI: 0 n (%)
  Best overall response: Not evaluable: 4 (31) n (%)
  Best overall response: PR: 0 n (%)
  Best overall response: SD: 5 (38) n (%)
  Best overall response: SD lasting <8 weeks: 3 (23) n (%)
  Best overall response: SD lasting ⩾8 weeks: 2 (15) n (%)
  Best overall response: mCR: 0 n (%)
  Clinical benefit rate (CR + mCR + PR + SD ⩾8 weeks + HI): 2 (15) n (%)
[2]; 1 patient, plain language summary
  Duration of complete marrow remission: approximately 8 months
[2]; Total, 400 or 300 mg once daily oral, N = 30
  Clinical benefit rate (CR + mCR + PR + SD ⩾8 weeks + HI): 5 (17) n (%)
[2]; Total, N = 30
  Best overall response: CR: 0 n (%)
  Best overall response: Disease progression: 13 (43) n (%)
  Best overall response: HI: 0 n (%)
  Best overall response: Not evaluable: 7 (23) n (%)
  Best overall response: PR: 0 n (%)
  Best overall response: SD: 9 (30) n (%)
  Best overall response: SD lasting <8 weeks: 5 (17) n (%)
  Best overall response: SD lasting ⩾8 weeks: 4 (13%) n (%) and 4 (13) n (%)
  Best overall response: mCR: 1 (3%) n (%) and 1 (3) n (%)
  Overall response rate (CR + mCR + PR): 1 (3) n (%)
  Patients meeting CBR criteria: 17%
  Patients not evaluable: 23%
  Patients with disease progression while on study treatment: 43%
[2]; one patient with MDS, 300-mg cohort
  Duration of mCR: 245 days
[3]; 300 mg, n = 17
  Died (during the study): 14 (82%) n (%)
  GSK3326595-related TEAE: AE leading to study treatment withdrawn: 2 (12) n (%)
  GSK3326595-related TEAE: Anemia: 2 (12) n (%)
  GSK3326595-related TEAE: Any SAE: 3 (18) n (%)
  GSK3326595-related TEAE: Any TEAEs: 13 (76) n (%)
  GSK3326595-related TEAE: Any grade 3/4 TEAE: 8 (47%) n (%) and 8 (47) n (%)
  GSK3326595-related TEAE: Decreased appetite: 3 (18) n (%)
  GSK3326595-related TEAE: Decreased platelet count: 5 (29) n (%)
  GSK3326595-related TEAE: Dysgeusia: 4 (24) n (%)
  GSK3326595-related TEAE: Fatal SAE: 1 (6) n (%)
  GSK3326595-related TEAE: Fatigue: 2 (12) n (%)
  GSK3326595-related TEAE: Nausea: 4 (24) n (%)
  GSK3326595-related TEAE: Neutrophil count decreased: 2 (12) n (%)
  GSK3326595-related TEAE: Thrombocytopenia: 2 (12) n (%)
  TEAE: AE leading to dose interruption: 10 (59) n (%)
  TEAE: AE leading to dose reduction: 1 (6) n (%)
  TEAE: AE leading to study treatment withdrawn: 3 (18) n (%)
  TEAE: Anemia: 7 (41) n (%)
  TEAE: Any AE: 17 (100) n (%)
  TEAE: Any SAE: 12 (71) n (%)
  TEAE: Decreased appetite: 4 (24) n (%)
  TEAE: Decreased platelet count: 8 (47) n (%)
  TEAE: Diarrhea: 7 (41) n (%)
  TEAE: Dysgeusia: 7 (41) n (%)
  TEAE: Dyspnea: 6 (35) n (%)
  TEAE: Fatal SAE: 5 (29%) n (%) and 5 (29) n (%)
  TEAE: Fatigue: 6 (35) n (%)
  TEAE: Nausea: 5 (29) n (%)
[3]; 400 mg, n = 13
  Died (during the study): 11 (85%) n (%)
  GSK3326595-related TEAE: AE leading to study treatment withdrawn: 0 n (%)
  GSK3326595-related TEAE: Anemia: 1 (8) n (%)
  GSK3326595-related TEAE: Any SAE: 3 (23) n (%)
  GSK3326595-related TEAE: Any TEAEs: 9 (69) n (%)
  GSK3326595-related TEAE: Any grade 3/4 TEAE: 5 (38%) n (%) and 5 (38) n (%)
  GSK3326595-related TEAE: Decreased appetite: 1 (8) n (%)
  GSK3326595-related TEAE: Decreased platelet count: 3 (23) n (%)
  GSK3326595-related TEAE: Dysgeusia: 3 (23) n (%)
  GSK3326595-related TEAE: Fatal SAE: 0 n (%)
  GSK3326595-related TEAE: Fatigue: 4 (31) n (%)
  GSK3326595-related TEAE: Nausea: 2 (15) n (%)
  GSK3326595-related TEAE: Neutrophil count decreased: 2 (15) n (%)
  GSK3326595-related TEAE: Thrombocytopenia: 1 (8) n (%)
  TEAE: AE leading to dose interruption: 10 (77) n (%)
  TEAE: AE leading to dose reduction: 5 (38) n (%)
  TEAE: AE leading to study treatment withdrawn: 4 (31) n (%)
  TEAE: Anemia: 3 (23) n (%)
  TEAE: Any AE: 13 (100) n (%)
  TEAE: Any SAE: 11 (85) n (%)
  TEAE: Decreased appetite: 5 (38) n (%)
  TEAE: Decreased platelet count: 4 (31) n (%)
  TEAE: Diarrhea: 6 (46) n (%)
  TEAE: Dysgeusia: 3 (23) n (%)
  TEAE: Dyspnea: 5 (38) n (%)
  TEAE: Fatal SAE: 9 (69%) n (%) and 9 (69) n (%)
  TEAE: Fatigue: 7 (54) n (%)
  TEAE: Nausea: 4 (31) n (%)
[3]; 300-mg cohort
  Deaths >30 days from last dose of study treatment (number): 6
  Deaths ⩽30 days from last dose of study treatment (number): 8
[3]; 400-mg cohort
  Deaths >30 days from last dose of study treatment (number): 5
  Deaths ⩽30 days from last dose of study treatment (number): 6
[3]; Total, N = 30
  Deaths >30 days from last dose of study treatment: 11 (37%) n (%)
  Deaths ⩽30 days from last dose of study treatment: 47%
  Died (during the study): 25 (83%) n (%)
  GSK3326595-related AE: decreased platelet count: 27%
  GSK3326595-related AE: dysgeusia: 23%
  GSK3326595-related AE: fatigue: 20%
  GSK3326595-related AE: nausea: 20%
  GSK3326595-related TEAE with maximum grade of 3 or 4: decreased neutrophil count: 4 (13%) n (%)
  GSK3326595-related TEAE with maximum grade of 3 or 4: decreased platelet count: 6 (20%) n (%)
  GSK3326595-related TEAE with maximum grade of 3 or 4: thrombocytopenia: 3 (10%) n (%)
  GSK3326595-related TEAE: AE leading to study treatment withdrawn: 2 (7) n (%)
  GSK3326595-related TEAE: Anemia: 3 (10%) n (%) and 3 (10) n (%)
  GSK3326595-related TEAE: Any SAE: 6 (20%) n (%) and 6 (20) n (%)
  GSK3326595-related TEAE: Any TEAEs: 22 (73) n (%)
  GSK3326595-related TEAE: Any grade 3/4 TEAE: 13 (43) n (%)
  GSK3326595-related TEAE: Decreased appetite: 4 (13%) n (%) and 4 (13) n (%)
  GSK3326595-related TEAE: Decreased platelet count: 8 (27%) n (%) and 8 (27) n (%)
  GSK3326595-related TEAE: Dysgeusia: 7 (23%) n (%) and 7 (23) n (%)
  GSK3326595-related TEAE: Fatal SAE: 1 (3) n (%)
  GSK3326595-related TEAE: Fatigue: 6 (20%) n (%) and 6 (20) n (%)
  GSK3326595-related TEAE: Nausea: 6 (20%) n (%) and 6 (20) n (%)
  GSK3326595-related TEAE: Neutrophil count decreased: 4 (13%) n (%) and 4 (13) n (%)
  GSK3326595-related TEAE: Thrombocytopenia: 3 (10%) n (%) and 3 (10) n (%)
  Patients who died during the study: 83%
  SAE: anemia: 3 (10%) n (%)
  SAE: febrile neutropenia: 5 (17%) n (%)
  SAE: pneumonia: 4 (13%) n (%)
  SAE: sepsis: 8 (27%) n (%)
  SAE: thrombocytopenia: 3 (10%) n (%)
  TEAE with maximum grade of 3 or 4: anemia: 8 (27%) n (%)
  TEAE with maximum grade of 3 or 4: decreased neutrophil count: 7 (23%) n (%)
  TEAE with maximum grade of 3 or 4: decreased platelet count: 11 (37%) n (%)
  TEAE with maximum grade of 3 or 4: dyspnea: 4 (13%) n (%)
  TEAE with maximum grade of 3 or 4: fatigue: 4 (13%) n (%)
  TEAE with maximum grade of 3 or 4: febrile neutropenia: 6 (20%) n (%)
  TEAE with maximum grade of 3 or 4: hypotension: 4 (13%) n (%)
  TEAE with maximum grade of 3 or 4: pneumonia: 6 (20%) n (%)
  TEAE with maximum grade of 3 or 4: thrombocytopenia: 5 (17%) n (%)
  TEAE: AE leading to dose interruption: 20 (67) n (%)
  TEAE: AE leading to dose reduction: 6 (20) n (%)
  TEAE: AE leading to study treatment withdrawn: 7 (23) n (%)
  TEAE: Anemia: 10 (33%) n (%) and 10 (33) n (%)
  TEAE: Any AE: 30 (100) n (%)
  TEAE: Any SAE: 23 (77) n (%)
  TEAE: Decreased appetite: 9 (30%) n (%) and 9 (30) n (%)
  TEAE: Decreased platelet count: 12 (40%) n (%) and 12 (40) n (%)
  TEAE: Diarrhea: 13 (43%) n (%) and 13 (43) n (%)
  TEAE: Dysgeusia: 10 (33%) n (%) and 10 (33) n (%)
  TEAE: Dyspnea: 11 (37%) n (%) and 11 (37) n (%)
  TEAE: Fatal SAE: 14 (47) n (%)
  TEAE: Fatigue: 13 (43%) n (%) and 13 (43) n (%)
  TEAE: Nausea: 9 (30%) n (%) and 9 (30) n (%)
  TEAE: thrombocytopenia: 5 (17%) n (%)
  Treatment-related SAE: decreased neutrophil count: 3 (10%) n (%)
[3]; Total, N = 30, n = 2
  Study treatment discontinued due to sepsis: 7%
[4]; 300-mg cohort, 7 patients
  Mean percentage decrease in SDMA in bone marrow biopsies: 84.63%
[4]; 400-mg cohort, 4 patients
  Mean percentage decrease in SDMA in bone marrow biopsies: 85.75%
[4]; day 29, 300-mg cohort
  Maximum observed decrease in tumor SDMA: 97.8%
[4]; day 29, 400-mg cohort
  Maximum observed decrease in tumor SDMA: 100%
